Source: ChEMBL document CHEMBL3877339, “Efficient Semisynthesis of (-)-Pseudoirroratin A from (-)-Flexicaulin A and Assessment of Their Antitumor Activities” (ACS Med Chem Lett, 2017)
Calls of active or inactive are those of the source. No cut-off for these calls is given here.

Legend:
HCT-116 [1] = assay: Antiproliferative activity against human HCT116 cells at 2.5 ug/ml by light microscopic method; assay type: functional, cell-based
How it was run: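 HCT-116 cells grown at relatively high density, untreated or compound-treated, then viewed by light microscopy at 10× magnification.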

HT-29 = assay: (§1) Cytotoxicity against human HT-29 cells assessed as reduction in cell viability after 48 hrs by MTT assay; assay type: functional, cell-based
How it was run: (§2)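 MTT viability assay over a compound concentration series in colorectal carcinoma cells; IC50 taken from dose–response curves. Mean ± SD of three separate experiments.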

[2] = as §1; assay type: functional, cell-based; settings: HT-29, 48 h; how it was run: as §2
[3] = (§3) Cytotoxicity against human HCT116 cells assessed as reduction in cell viability after 48 hrs by MTT assay; assay type: functional, cell-based; settings: HCT-116, 48 h; how it was run: as §2
HCT-116 [4] = assay: as §3; assay type: functional, cell-based; how it was run: as §2
Mus musculus = assay: Toxicity in BALB/c mouse xenografted with human HCT116 cells assessed as change in body weight at 20 mg/kg, ip administered every other day for 14 days; assay type: organism-based, HCT-116; settings: in vivo, 336 h
HCT-116 [5] = assay: Induction of apoptosis in human HCT116 cells assessed as late apoptotic cells at 10 ug/ml after 48 hrs by Annexin V-FITC/propidium iodide staining based flow cytometry (reference value: 3.6%); assay type: functional
HCT-116 [6] = assay: Induction of apoptosis in human HCT116 cells cytoplasmic extract assessed as increase in cleaved PARP expression at 0.3125 to 2.5 ug/ml after 48 hrs by Western blot method; assay type: functional, cell-based
How it was run: (§4)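 HCT-116 cells treated at 0–2.5 μg/mL, then split into cytoplasmic and nuclear extracts for Western blotting. The cytoplasmic fraction was probed for cleaved PARP, cleaved caspase-3, phospho-ERK and survivin, with α-tubulin as loading control. The nuclear fraction was probed for HDAC1, with histone H3 as loading control.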

HCT-116 [7] = assay: Induction of apoptosis in human HCT116 cells assessed as early apoptotic cells at 10 ug/ml after 48 hrs by Annexin V-FITC/propidium iodide staining based flow cytometry (reference value: 3.7%); assay type: functional
HCT-116 [8] = assay: Induction of apoptosis in human HCT116 cells cytoplasmic extract assessed as increase in cleaved caspase-3 expression at 0.3125 to 2.5 ug/ml after 48 hrs by Western blot method; assay type: functional, cell-based; how it was run: as §4
HCT-116 [9] = assay: Induction of apoptosis in human HCT116 cells assessed as early apoptotic cells at 1 ug/ml after 48 hrs by Annexin V-FITC/propidium iodide staining based flow cytometry (reference value: 3.7%); assay type: functional
HCT-116 [10] = assay: Induction of apoptosis in human HCT116 cells assessed as late apoptotic cells at 5 ug/ml after 48 hrs by Annexin V-FITC/propidium iodide staining based flow cytometry (reference value: 3.6%); assay type: functional
HCT-116 [11] = assay: Induction of apoptosis in human HCT116 cells cytoplasmic extract assessed as decrease in survivin expression at 0.3125 to 2.5 ug/ml after 48 hrs by Western blot method; assay type: functional, cell-based; how it was run: as §4
[12] = Downregulation of HDAC1 expression in human HCT116 cells nuclear extract at >0.625 ug/ml after 48 hrs by Western blot method; assay type: functional, cell-based; settings: HCT-116; how it was run: as §4
HCT-116 [13] = assay: Induction of apoptosis in human HCT116 cells assessed as necrotic cells at 0.5 ug/ml after 48 hrs by Annexin V-FITC/propidium iodide staining based flow cytometry (reference value: 1.3%); assay type: functional
HCT-116 [14] = assay: Antitumor activity against human HCT116 cells xenografted in BALB/c nude mouse assessed as inhibition of tumor volume at 20 mg/kg, ip administered every other day for 14 days; assay type: functional, organism-based
How it was run: (§5)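 HCT-116 cells implanted subcutaneously in the flanks of nude mice. Compound given intraperitoneally at 20 mg/kg every other day for 14 days; controls got vehicle. Tumour volume measured per animal at set time points, and tumours excised at study end; mean ± SD, n = 10 per group.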

HCT-116 [15] = assay: Induction of apoptosis in human HCT116 cells assessed as late apoptotic cells at 0.5 ug/ml after 48 hrs by Annexin V-FITC/propidium iodide staining based flow cytometry (reference value: 3.6%); assay type: functional
HCT-116 [16] = assay: Induction of apoptosis in human HCT116 cells assessed as late apoptotic cells at 2 ug/ml after 48 hrs by Annexin V-FITC/propidium iodide staining based flow cytometry (reference value: 3.6%); assay type: functional
HCT-116 [17] = assay: Induction of apoptosis in human HCT116 cells assessed as necrotic cells at 2 ug/ml after 48 hrs by Annexin V-FITC/propidium iodide staining based flow cytometry (reference value: 1.3%); assay type: functional
HCT-116 [18] = assay: Antitumor activity against human HCT116 cells xenografted in BALB/c nude mouse assessed as inhibition of tumor weight at 20 mg/kg, ip administered every other day for 14 days; assay type: functional, organism-based; how it was run: as §5
HCT-116 [19] = assay: Induction of apoptosis in human HCT116 cells assessed as late apoptotic cells at 1 ug/ml after 48 hrs by Annexin V-FITC/propidium iodide staining based flow cytometry (reference value: 3.6%); assay type: functional
HCT-116 [20] = assay: Induction of apoptosis in human HCT116 cells assessed as early apoptotic cells at 5 ug/ml after 48 hrs by Annexin V-FITC/propidium iodide staining based flow cytometry (reference value: 3.7%); assay type: functional
HCT-116 [21] = assay: Induction of apoptosis in human HCT116 cells after 48 hrs by Annexin V-FITC/propidium iodide staining based flow cytometry; assay type: functional, cell-based
HCT-116 [22] = assay: Induction of apoptosis in human HCT116 cells assessed as necrotic cells at 5 ug/ml after 48 hrs by Annexin V-FITC/propidium iodide staining based flow cytometry (reference value: 1.3%); assay type: functional
HCT-116 [23] = assay: Induction of apoptosis in human HCT116 cells assessed as necrotic cells at 1 ug/ml after 48 hrs by Annexin V-FITC/propidium iodide staining based flow cytometry (reference value: 1.3%); assay type: functional
HCT-116 [24] = assay: Increase in ERK phosphorylation in human HCT116 cells cytoplasmic extract at 0.3125 to 2.5 ug/ml after 48 hrs by Western blot method; assay type: cell-based; how it was run: as §4
HCT-116 [25] = assay: Induction of apoptosis in human HCT116 cells assessed as early apoptotic cells at 0.5 ug/ml after 48 hrs by Annexin V-FITC/propidium iodide staining based flow cytometry (reference value: 3.7%); assay type: functional
HCT-116 [26] = assay: Induction of apoptosis in human HCT116 cells assessed as early apoptotic cells at 2 ug/ml after 48 hrs by Annexin V-FITC/propidium iodide staining based flow cytometry (reference value: 3.7%); assay type: functional
HCT-116 [27] = assay: Induction of apoptosis in human HCT116 cells assessed as necrotic cells at 10 ug/ml after 48 hrs by Annexin V-FITC/propidium iodide staining based flow cytometry (reference value: 1.3%); assay type: functional

## C=C1C(=O)[C@@]23[C@H](O)C[C@@H]4C(C)(C)CCC[C@@]4(COC(C)=O)[C@@H]2[C@@H](O)C[C@@H]1[C@H]3O [FLEXICANLIN A]
HCT-116 [1]
  Activity: Active
HT-29
  Activity: Dose-dependent effect
[2]
  IC50: 10.5 µM
[3]
  IC50: 7.3 µM
HCT-116 [4]
  Activity: Dose-dependent effect
Mus musculus
  Activity: Non-Toxic

## C=C1C(=O)[C@]23[C@H](O)C[C@@H]4C(C)(C)CCC[C@]45CO[C@](O)(C[C@@H]1[C@H]2O)[C@@H]53 [PSEUDOIRRORATIN A]
HCT-116 [5]
  Activity: 30.2%
HCT-116 [6]
  Activity: Active
HCT-116 [7]
  Activity: 33.9%
HCT-116 [8]
  Activity: Active
HCT-116 [9]
  Activity: 10%
HCT-116 [10]
  Activity: 24.7%
HCT-116 [11]
  Activity: Active
[12]
  Activity: Active
HCT-116 [13]
  Activity: 3.1%
HCT-116 [1]
  Activity: Active
HT-29
  Activity: Dose-dependent effect
[2]
  IC50: 5.9 µM
HCT-116 [14]
  Activity: Active
HCT-116 [15]
  Activity: 5.3%
HCT-116 [16]
  Activity: 27.8%
HCT-116 [17]
  Activity: 14.7%
HCT-116 [18]
  Activity: Active
HCT-116 [19]
  Activity: 17%
[3]
  IC50: 4.9 µM
HCT-116 [4]
  Activity: Dose-dependent effect
HCT-116 [20]
  Activity: 26.2%
Mus musculus
  Activity: Non-Toxic
HCT-116 [21]
  Activity: Dose-dependent effect
HCT-116 [22]
  Activity: 21.1%
HCT-116 [23]
  Activity: 11.1%
HCT-116 [24]
  Activity: Active
HCT-116 [25]
  Activity: 8.5%
HCT-116 [26]
  Activity: 18.3%
HCT-116 [27]
  Activity: 13.8%
